Screening data as filed in PubChem.
SENP8 block-1 – SENP8 protease inhibition. Q96LD8. purified SENP8, Z-RLRGG-aminoluciferin cleavage, luminescence. inhibition, % at 10 µM. 330,000 tested, 1.2% active. AID 2540; in the data active = inhibition above about 50%
SENP6 block – SENP6 protease inhibition; inhibition, % at 10 µM; Q9GZR1; Recombinant SENP6 catalytic domain, aminoluciferin luminescence; 330,000 tested, 1.8% active;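 active = inhibition above about 50% at the single tested dose, limit read from the data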;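 note: plate controls were DMSO wells with enzyme for no effect and DMSO wells lacking enzyme for full effect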
Target sequence (Q9GZR1 628-1112 limits assumed): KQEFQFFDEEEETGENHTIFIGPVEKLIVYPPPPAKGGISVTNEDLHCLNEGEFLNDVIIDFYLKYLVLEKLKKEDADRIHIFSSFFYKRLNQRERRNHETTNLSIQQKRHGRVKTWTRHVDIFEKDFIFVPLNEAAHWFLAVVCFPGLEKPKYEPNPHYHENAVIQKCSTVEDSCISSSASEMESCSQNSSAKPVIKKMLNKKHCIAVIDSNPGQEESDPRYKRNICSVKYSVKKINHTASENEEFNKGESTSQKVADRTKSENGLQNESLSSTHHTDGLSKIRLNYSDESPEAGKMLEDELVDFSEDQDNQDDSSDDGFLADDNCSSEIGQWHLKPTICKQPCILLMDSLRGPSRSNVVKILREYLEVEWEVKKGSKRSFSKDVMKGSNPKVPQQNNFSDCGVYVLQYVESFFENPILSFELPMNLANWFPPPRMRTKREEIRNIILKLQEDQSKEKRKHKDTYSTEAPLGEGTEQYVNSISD
SENP7 inh – inhibitors of human SENP7 protease; Q9BQF6; inhibition, % at 5 µM; 330,000 tested, 1.5% active; AID 434973; recombinant SENP7, Z-RLRGG-aminoluciferin luminescence, 40 min;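 active = inhibition above about 50% at the single test dose, limit read from the data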;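 note: plate controls were DMSO with enzyme for no effect and no enzyme buffer wells for full effect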
SENP1 inh – SENP1 (human) catalytic domain inhibition; recombinant SENP1 catalytic domain, CyPet-SUMO1-YPet FRET cleavage; inhibition, % at 10 µM; Q9P0U3; 360,000 tested, 0.21% active; AID 624204;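 active = inhibition at least 30% at 10 µM, raw YFP signal under a set limit, fluorescence ratio 0.5 to 1.5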;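 note: 0% = enzyme with DMSO and 100% = no enzyme wells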
Target sequence (Q9P0U3 419-644 limits assumed): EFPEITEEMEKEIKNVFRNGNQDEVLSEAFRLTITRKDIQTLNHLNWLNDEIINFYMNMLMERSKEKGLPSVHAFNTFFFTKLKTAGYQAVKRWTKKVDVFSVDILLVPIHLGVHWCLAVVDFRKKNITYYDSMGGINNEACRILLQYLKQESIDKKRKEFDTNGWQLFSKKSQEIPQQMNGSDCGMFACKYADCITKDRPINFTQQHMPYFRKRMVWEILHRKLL
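Assay system: hSENP1 catalytic domain, recombinant. Amount: SENP1 enzyme, 20 pM final. Schedule: 50 min reaction, RT, dark. Technique: FRET, CFP and YFP emission. Control set: no-enzyme wells low, DMSO-plus-enzyme wells high control.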
SENP8 block-2 – blocks human SENP8 cleavage of Nedd8 substrate. 360,000 tested, 0.64% active. Q96LD8. inhibition, % at 20 µM. AID 602440. recombinant SENP8, Nedd8 substrate fluorescence; in the data active = inhibition mostly above about 40%, no sharp cut-off; inactive = mostly below about 27%
SENP8 conf – human SENP8 inhibition, confirmed. 6,200 tested, 40% active. shares compounds with SENP7 inh. Recombinant SENP8, Z-RLRGG-aminoluciferin luminescence, 60 min. inhibition, % at 12.5 µM;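 active = mean inhibition across replicates above about 50%, limit read from the data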
SENP6 conf – confirmation of human SENP6 protease inhibitors | shares compounds with SENP7 inh | recombinant SENP6, Z-RLRGG-aminoluciferin luminescence | inhibition, % at 12.5 µM | 6,200 tested, 58% active | AID 488915
SENP7 conf – human SENP7 inhibition, confirmed | shares compounds with SENP7 inh | recombinant SENP7, Z-RLRGG-aminoluciferin luminescence, 40 min | inhibition, % at 12.5 µM | 6,200 tested, 69% active
Casp3 SENP sel – inhibits human caspase-3 in SENP selectivity test; shares compounds with SENP7 inh; purified caspase-3, Z-DEVD-aminoluciferin luminescence, 60 min; inhibition, % at 12.5 µM; 6,200 tested, 60% active;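 active = mean inhibition above about 50%, limit read from the data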;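 note: plate controls were enzyme with DMSO for no effect and wells without caspase-3 for full effect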
Luc interf – counter-screen for SENP inhibitors: luminescence interference | shares compounds with SENP7 inh | Pre-incubated SENP8/Z-RLRGG-aminoluciferin, luciferase luminescence interference | inhibition, % at 12.5 µM | 6,200 tested, 39% active | AID 488919;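 active = mean inhibition above about 50% when retested at one dose, limit read from the data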;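 note: plate controls were DMSO wells with completed reaction for no effect and substrate without enzyme for full effect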
* hit, by the source's call; i = inactive; . = no result given. Rows were chosen to be rich in hits. Some 2.5% of all compounds tested hit in one or more screens of this group.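 Rule for the calls, unless noted: active = mean inhibition above about 50% in the one-dose retest (limit read from the data); inactive = the rest.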

SMILES | SENP8 block-1 | SENP6 block | SENP7 inh | SENP1 inh | SENP8 block-2 | SENP8 conf | SENP6 conf | SENP7 conf | Casp3 SENP sel | Luc interf
COc1ccccc1-c1noc(-c2ccncc2)n1 | 23 | 53* | 51* | 1 | 18 | 42 | 41 | 77* | 76* | 52*
O=C(O)c1ccc(N/N=C/c2ccc(-c3ccccc3Cl)o2)cc1 | 97* | 98* | 88* | -49 | -429 | 99* | 100* | 103* | 66* | 97*
CC1CC(C)CN(C(=O)c2ccccc2Nc2ccc(SC(F)F)cc2)C1 (stereo not drawn) | 1 | -9 | 5 | 3 | 6 | . | . | . | . | .
c1cc(-c2cccs2)nc(-c2cccs2)c1 | 3 | -6 | 0 | 3 | 13 | . | . | . | . | .
COc1ccccc1-c1cc(C(=O)Nc2cccnc2)no1 | . | . | . | 1 | -10 | . | . | . | . | .
Cc1ccc(C#N)c(SCC(=O)Nc2nccs2)n1 | 1 | -24 | 0 | -29 | -289 | . | . | . | . | .
Cc1nc(Nc2nc3ccccc3o2)nc(C)c1C | 47 | 58* | 63* | 0 | 13 | 8 | 52* | 87* | 80* | 20
O=C(O)c1ccccc1C(=O)Nc1cccc([N+](=O)[O-])c1 | 3 | 10 | 2 | 3 | 23 | . | . | . | . | .
COc1ccc(C(=O)c2coc3ccc(O)cc23)cc1 | 80* | 85* | 87* | 1 | 18 | 80* | 80* | 98* | 78* | 61*
COCn1c(-c2cccc(Br)c2)nc2ccccc21 | 22 | 51* | 40 | 0 | 10 | 23 | 20 | 65* | 42 | 55*
CCC(=O)Nc1cc2nn(-c3ccc(C)cc3)nc2cc1C | 4 | -14 | 51* | 2 | -404 | 11 | 7 | 11 | 8 | -2
Cc1ccc(N=Nc2ccc3ccccc3c2O)cc1 | 90* | 46 | 100* | 6 | 16 | 6 | 7 | 1 | 2 | 7
O=C(COc1cc(Cl)c(Cl)cc1Cl)Nc1ccncc1 | -3 | -3 | -5 | 3 | 21 | . | . | . | . | .
CCOC(=O)c1sc(Nc2ccccc2Cl)nc1C | 28 | 63* | 42 | 3 | -106 | 45 | 44 | 73* | 35 | 40
COc1cc(OC)c(C2Oc3nc(SC)nnc3-c3ccccc3N2C(C)=O)cc1OC (stereo not drawn) | -12 | -5 | -12 | 1 | -6 | . | . | . | . | .
Cc1ccc(-c2nc(-c3ccncc3)no2)c(Cl)c1 | 75* | 71* | 89* | -1 | 4 | -8 | 10 | 42 | 28 | 27
O=c1cc(-c2ccco2)oc2ccc(Cl)cc12 | . | . | . | 0 | -401 | . | . | . | . | .
Cc1ccc(-c2nc3ccccc3[nH]2)s1 | 93* | 97* | 97* | 59* | -483 | 96* | 96* | 100* | 96* | 95*
CC(=O)NCCCc1nc2ccccc2n1Cc1ccccc1F | -7 | -14 | 55* | 1 | 12 | 9 | 8 | -2 | 2 | 0
Cc1ccc(N=Nc2cc(C)ccc2N)cc1 | 98* | 99* | 100* | 5 | 35 | 99* | 100* | 103* | 97* | 96*
Nc1cc(-c2ccc(Cl)cc2)nn1-c1ccccc1 | 48 | 34 | 63* | -1 | -2 | 36 | 38 | 80* | 53* | 71*
O=C(CC[C@H]1O[C@@H](n2cnc3c(NC(=O)c4ccccc4)ncnc32)[C@H](O)[C@@H]1O)NCC1CCCCC1 | . | . | . | 3 | 31 | . | . | . | . | .
Cc1ccccc1S(=O)(=O)N(C)C[C@H]1OCc2cn(nn2)CCCC(=O)N([C@H](C)CO)C[C@@H]1C | . | . | . | 4 | 16 | . | . | . | . | .
CC(=O)Nc1ccc(-c2csc(Nc3ncccn3)n2)cc1 | -8 | 1 | 18 | 0 | 8 | . | . | . | . | .
Cc1ccsc1C(=O)Nc1ccc(OCc2ccccc2)cc1 | 88* | 91* | 98* | -1 | 19 | 1 | 84* | 101* | 95* | 4
SMILES | SENP8 block-1 | SENP6 block | SENP7 inh | SENP1 inh | SENP8 block-2 | SENP8 conf | SENP6 conf | SENP7 conf | Casp3 SENP sel | Luc interf
O=C(Nc1ccc(N2CCCCC2)cc1)c1ccccn1 | 95* | 101* | 100* | 1 | 1 | 95* | 98* | 103* | 98* | 76*
COc1ccc(/C(N)=N/OC(=O)CSc2ccc(C)cc2)cc1 | 2 | -16 | 1 | -1 | 9 | . | . | . | . | .
CCn1c2ccc(F)cc2c2nnc(NN)nc21 | 3 | 5 | 5 | 3 | 25 | . | . | . | . | .
CCC1Cc2[nH][nH]c(=O)c2C(CC)O1 (stereo not drawn) | . | . | . | 2 | 19 | . | . | . | . | .
O=C(CCc1nnc2ccc(N3CCC4(CC3)OCCO4)nn12)Nc1ccc(F)cc1 | 11 | -16 | -7 | 0 | -20 | . | . | . | . | .
COC(C(=O)Nc1ccnn1C1CCN(Cc2ccccn2)CC1)c1ccccc1 (stereo not drawn) | -5 | -17 | 7 | -15 | -20 | . | . | . | . | .
CNc1ccc2ncc(-c3cccc(C(=O)N(C)C)c3)n2n1 | . | . | . | -1 | i | . | . | . | . | .
Cc1ccccc1-c1cnn(-c2cccc([N+](=O)[O-])c2)c1N | 15 | -4 | 3 | 2 | 11 | . | . | . | . | .
Cc1ccc(NC(=O)COc2ccc3c(c2)OCO3)c(Cl)c1 | 0 | 21 | 62* | -1 | 14 | 12 | 6 | 7 | 4 | -2
CC(C)c1cc(C(N)=O)c(NC(=O)c2cccc(COc3ccc(Cl)cc3)c2)s1 | 39 | 84* | 15 | -5 | -224 | 98* | 95* | 99* | 48 | 91*
Nc1c(-c2ccccc2)cnn1-c1ccccc1 | 70* | 79* | 83* | 1 | 11 | 75* | 72* | 94* | 88* | 78*
CN1C=CC(=C2C(=O)c3ccccc3C2=O)C=C1 | 1 | 45 | 15 | . | . | . | . | . | . | .
Nc1c(-c2ccc(Cl)cc2)cnn1-c1ccccc1 | 84* | 87* | 93* | 1 | 21 | 77* | 77* | 94* | 84* | 4
COc1ccc(/C=C2/SC(=S)N(Cc3ccccc3)C2=O)cc1O | -15 | -23 | -10 | -86 | 20 | . | . | . | . | .
Cc1ccc(-n2nc(C)c3cc(C(=O)O)sc32)cc1 | -7 | -25 | -3 | 0 | 20 | . | . | . | . | .
COc1ccc(NC(=O)C(NS(=O)(=O)c2ccc3c(c2)CCCN3C(C)=O)C(C)C)c(OC)c1 (stereo not drawn) | 1 | -4 | 102* | 1 | 29 | -25 | -10 | 1 | -2 | -5
